# According to ChEMBL document CHEMBL1155222, “Synthesis and anticancer activity of N-bis(trifluoromethyl)alkyl-N'-thiazolyl and N-bis(trifluoromethyl)alkyl-N'-benzothiazolyl ureas” (2009):
# Columns and labels:
# Type in all cases: functional
# MDA-N = assay: Anticancer activity against human MDA-N cells after 48 hrs by sulforhodamine B assay
# In short: (§1)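 NCI 60-cell-line screen. Cells grown in RPMI 1640 with 5% FBS and 2 mM L-glutamine, plated at 5000–40,000 cells/well, and preincubated 24 h at 37 °C under 5% CO2. Compounds were taken from DMSO stocks and tested at five final concentrations, 10^-4 to 10^-8 M, for 48 h. Cells were TCA-fixed, stained with 0.4% SRB, and read at 515 nm. GI50, TGI and LC50 were derived as log molar values.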
# SF-295 = assay: Anticancer activity against human SF295 cells after 48 hrs by sulforhodamine B assay; conditions: SF-295, 48 h; in short: as §1
# SF-539 = assay: Anticancer activity against human SF539 cells after 48 hrs by sulforhodamine B assay; conditions: SF-539, 48 h; in short: as §1
# T47D = assay: Anticancer activity against human T47D cells after 48 hrs by sulforhodamine B assay
# In short: (§2)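 NCI 60-cell-line panel; cells grown in RPMI 1640 with 5% FBS and 2 mM L-glutamine, plated at 5000–40,000 cells/well and preincubated 24 h at 37 °C, 5% CO2. Compounds came from DMSO stocks diluted in medium with gentamicin and were tested at five final concentrations, 10^-4 to 10^-8 M, for 48 h. Cells were fixed with TCA, stained with SRB and read at 515 nm. GI50, TGI and LC50 were derived as log molar values.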
# HCT-15 = assay: Anticancer activity against human HCT15 cells after 48 hrs by sulforhodamine B assay; conditions: HCT-15, 48 h; in short: as §1
# ACHN = assay: Anticancer activity against human ACHN cells after 48 hrs by sulforhodamine B assay; in short: as §1
# A498 = assay: Anticancer activity against human A498 cells after 48 hrs by sulforhodamine B assay; conditions: A498, 48 h; in short: as §1
# SK-MEL-5 = assay: Anticancer activity against human SK-MEL-5 cells after 48 hrs by sulforhodamine B assay; conditions: SK-MEL-5, 48 h; in short: as §1
# OVCAR-4 = assay: Anticancer activity against human OVCAR4 cells after 48 hrs by sulforhodamine B assay; conditions: OVCAR-4, 48 h; in short: as §1
# EKVX = assay: Anticancer activity against human EKVX cells after 48 hrs by sulforhodamine B assay; in short: as §1
# U-251 = assay: Anticancer activity against human U251 cells after 48 hrs by sulforhodamine B assay; conditions: U-251, 48 h; in short: as §2
# MDA-MB-435 = assay: Anticancer activity against human MDA-MB-435 cells after 48 hrs by sulforhodamine B assay; conditions: MDA-MB-435, 48 h; in short: as §1
# MOLT-4 = assay: Anticancer activity against human MOLT4 cells after 48 hrs by sulforhodamine B assay; conditions: MOLT-4, 48 h; in short: as §1
# SN12C = assay: Anticancer activity against human SN12C cells after 48 hrs by sulforhodamine B assay; in short: as §2
# OVCAR-8 = assay: Anticancer activity against human OVCAR8 cells after 48 hrs by sulforhodamine B assay; conditions: OVCAR-8, 48 h; in short: as §1
# M14 = assay: Anticancer activity against human M14 cells after 48 hrs by sulforhodamine B assay; conditions: M14, 48 h; in short: as §1
# NCI-H322M = assay: Anticancer activity against human NCI-H322M cells after 48 hrs by sulforhodamine B assay; in short: as §1
# Malme-3M = assay: Anticancer activity against human MALME-3M cells after 48 hrs by sulforhodamine B assay; in short: as §1
# HT-29 = assay: Anticancer activity against human HT-29 cells after 48 hrs by sulforhodamine B assay; conditions: HT-29, 48 h; in short: as §1
# DU-145 = assay: Anticancer activity against human DU145 cells after 48 hrs by sulforhodamine B assay; conditions: DU-145, 48 h; in short: as §1
# SNB-75 = assay: Anticancer activity against human SNB75 cells after 48 hrs by sulforhodamine B assay; conditions: SNB-75, 48 h; in short: as §2
# HCC 2998 = assay: Anticancer activity against human HCC2998 cells after 48 hrs by sulforhodamine B assay; conditions: HCC 2998, 48 h; in short: as §1
# 786-0 = assay: Anticancer activity against human 786-0 cells after 48 hrs by sulforhodamine B assay; conditions: 786-0, 48 h; in short: as §1
# RXF 393 = assay: Anticancer activity against human RXF393 cells after 48 hrs by sulforhodamine B assay; conditions: RXF 393, 48 h; in short: as §1
# SK-OV-3 = assay: Anticancer activity against human SKOV3 cells after 48 hrs by sulforhodamine B assay; conditions: SK-OV-3, 48 h; in short: as §1
# CAKI-1 = assay: Anticancer activity against human Caki1 cells after 48 hrs by sulforhodamine B assay; conditions: CAKI-1, 48 h; in short: as §1
# MCF7 = assay: Anticancer activity against human MCF7 cells after 48 hrs by sulforhodamine B assay; conditions: MCF7, 48 h; in short: as §1
# MDA-MB-231 = assay: Anticancer activity against human MDA-MB-231 cells after 48 hrs by sulforhodamine B assay; conditions: MDA-MB-231, 48 h; in short: as §1
# UO-31 = assay: Anticancer activity against human UO31 cells after 48 hrs by sulforhodamine B assay; conditions: UO-31, 48 h; in short: as §2
# CCRF-CEM = assay: Anticancer activity against human CCRF-CEM cells after 48 hrs by sulforhodamine B assay; in short: as §1
# SK-MEL-28 = assay: Anticancer activity against human SK-MEL-28 cells after 48 hrs by sulforhodamine B assay; conditions: SK-MEL-28, 48 h; in short: as §1
# SK-MEL-2 = assay: Anticancer activity against human SK-MEL-2 cells after 48 hrs by sulforhodamine B assay; conditions: SK-MEL-2, 48 h; in short: as §1
# KM12 = assay: Anticancer activity against human KM12 cells after 48 hrs by sulforhodamine B assay; conditions: KM12, 48 h; in short: as §1
# UACC-62 = assay: Anticancer activity against human UACC62 cells after 48 hrs by sulforhodamine B assay; conditions: UACC-62, 48 h; in short: as §2
# OVCAR-3 = assay: Anticancer activity against human OVCAR-3 cells after 48 hrs by sulforhodamine B assay; conditions: OVCAR-3, 48 h; in short: as §1
# SNB-19 = assay: Anticancer activity against human SNB19 cells after 48 hrs by sulforhodamine B assay; conditions: SNB-19, 48 h; in short: as §2
# NCI/ADR-RES = assay: Anticancer activity against human NCI/ADR-RES cells after 48 hrs by sulforhodamine B assay; in short: as §1
# HCT-116 = assay: Anticancer activity against human HCT116 cells after 48 hrs by sulforhodamine B assay; conditions: HCT-116, 48 h; in short: as §1
# OVCAR-5 = assay: Anticancer activity against human OVCAR5 cells after 48 hrs by sulforhodamine B assay; conditions: OVCAR-5, 48 h; in short: as §1
# NCI-H226 = assay: Anticancer activity against human NCI-H226 cells after 48 hrs by sulforhodamine B assay; conditions: NCI-H226, 48 h; in short: as §1
# SR = assay: Anticancer activity against human SR cells after 48 hrs by sulforhodamine B assay; in short: as §2
# IGROV-1 = assay: Anticancer activity against human IGROV1 cells after 48 hrs by sulforhodamine B assay; conditions: IGROV-1, 48 h; in short: as §1
# PC-3 = assay: Anticancer activity against human PC3 cells after 48 hrs by sulforhodamine B assay; conditions: PC-3, 48 h; in short: as §1
# HOP-92 = assay: Anticancer activity against human HOP92 cells after 48 hrs by sulforhodamine B assay; conditions: HOP-92, 48 h; in short: as §1
smiles,measurement,setting,value
CCC(NC(=O)Nc1nccs1)(C(F)(F)F)C(F)(F)F,GI50,MDA-N,60.3 µM
same,GI50,SF-295,52.5 µM
same,GI50,SF-539,> 100 µM
same,GI50,T47D,38.9 µM
same,GI50,HCT-15,53.7 µM
same,GI50,ACHN,61.7 µM
same,GI50,A498,46.8 µM
same,GI50,SK-MEL-5,33.9 µM
same,GI50,OVCAR-4,83.2 µM
same,GI50,EKVX,35.5 µM
same,GI50,U-251,40.7 µM
same,GI50,MDA-MB-435,61.7 µM
same,GI50,MOLT-4,30.9 µM
same,GI50,SN12C,55 µM
same,GI50,OVCAR-8,53.7 µM
same,GI50,M14,38 µM
same,GI50,NCI-H322M,> 100 µM
same,GI50,Malme-3M,58.9 µM
same,GI50,HT-29,41.7 µM
same,GI50,DU-145,69.2 µM
same,GI50,SNB-75,19.5 µM
same,GI50,HCC 2998,74.1 µM
same,GI50,786-0,> 100 µM
same,GI50,RXF 393,83.2 µM
same,GI50,SK-OV-3,> 100 µM
same,GI50,CAKI-1,83.2 µM
same,GI50,MCF7,42.7 µM
same,GI50,MDA-MB-231,85.1 µM
same,GI50,UO-31,95.5 µM
same,GI50,CCRF-CEM,19.5 µM
same,GI50,SK-MEL-28,72.4 µM
same,GI50,SK-MEL-2,20 µM
same,GI50,KM12,46.8 µM
same,GI50,UACC-62,40.7 µM
same,GI50,OVCAR-3,61.7 µM
same,GI50,SNB-19,> 100 µM
same,GI50,NCI/ADR-RES,29.5 µM
same,GI50,HCT-116,46.8 µM
same,GI50,OVCAR-5,> 100 µM
same,GI50,NCI-H226,70.8 µM
same,GI50,SR,30.2 µM
same,GI50,IGROV-1,> 100 µM
same,GI50,PC-3,0.0794 µM
same,GI50,HOP-92,60.3 µM
CC(NC(=O)Nc1nc2ccccc2s1)(C(F)(F)F)C(F)(F)F,GI50,MDA-N,97.7 µM
same,GI50,SF-295,60.3 µM
same,GI50,SF-539,24.5 µM
same,GI50,T47D,38 µM
same,GI50,HCT-15,> 100 µM
same,GI50,ACHN,28.8 µM
same,GI50,A498,> 100 µM
same,GI50,SK-MEL-5,49 µM
same,GI50,OVCAR-4,21.9 µM
same,GI50,EKVX,74.1 µM
same,GI50,U-251,33.9 µM
same,GI50,MDA-MB-435,41.7 µM
same,GI50,MOLT-4,18.2 µM
same,GI50,SN12C,25.7 µM
same,GI50,OVCAR-8,52.5 µM
same,GI50,M14,37.2 µM
same,GI50,NCI-H322M,26.9 µM
same,GI50,Malme-3M,15.1 µM
same,GI50,HT-29,19.5 µM
same,GI50,DU-145,91.2 µM
same,GI50,SNB-75,7.59 µM
same,GI50,HCC 2998,38.9 µM
same,GI50,786-0,20.4 µM
same,GI50,RXF 393,64.6 µM
same,GI50,SK-OV-3,52.5 µM
same,GI50,CAKI-1,38.9 µM
same,GI50,MCF7,38 µM
same,GI50,MDA-MB-231,34.7 µM
same,GI50,UO-31,2.19 µM
same,GI50,CCRF-CEM,27.5 µM
same,GI50,SK-MEL-28,72.4 µM
same,GI50,SK-MEL-2,30.2 µM
same,GI50,KM12,46.8 µM
same,GI50,UACC-62,> 100 µM
same,GI50,SNB-19,24.5 µM
same,GI50,NCI/ADR-RES,> 100 µM
same,GI50,HCT-116,41.7 µM
same,GI50,OVCAR-5,81.3 µM
same,GI50,NCI-H226,38.9 µM
same,GI50,SR,3.63 µM
same,GI50,IGROV-1,41.7 µM
same,GI50,PC-3,34.7 µM
same,GI50,HOP-92,75.9 µM
O=C(Nc1nccs1)NC(C(F)(F)F)C(F)(F)F,GI50,MDA-N,> 100 µM
same,GI50,SF-295,43.7 µM
same,GI50,SF-539,> 100 µM
same,GI50,T47D,45.7 µM
same,GI50,HCT-15,66.1 µM
same,GI50,ACHN,55 µM
same,GI50,A498,95.5 µM
same,GI50,SK-MEL-5,38.9 µM
same,GI50,OVCAR-4,39.8 µM
same,GI50,EKVX,41.7 µM
same,GI50,U-251,33.9 µM
same,GI50,MDA-MB-435,79.4 µM
same,GI50,MOLT-4,40.7 µM
same,GI50,SN12C,43.7 µM
same,GI50,OVCAR-8,39.8 µM
same,GI50,M14,> 100 µM
same,GI50,NCI-H322M,87.1 µM
same,GI50,Malme-3M,29.5 µM
same,GI50,HT-29,91.2 µM
same,GI50,DU-145,63.1 µM
same,GI50,SNB-75,55 µM
same,GI50,HCC 2998,31.6 µM
same,GI50,786-0,> 100 µM
same,GI50,RXF 393,77.6 µM
same,GI50,SK-OV-3,> 100 µM
same,GI50,CAKI-1,55 µM
same,GI50,MCF7,40.7 µM
same,GI50,MDA-MB-231,58.9 µM
same,GI50,UO-31,35.5 µM
same,GI50,SK-MEL-28,> 100 µM
same,GI50,SK-MEL-2,45.7 µM
same,GI50,KM12,39.8 µM
same,GI50,UACC-62,63.1 µM
same,GI50,OVCAR-3,42.7 µM
same,GI50,SNB-19,49 µM
same,GI50,NCI/ADR-RES,33.1 µM
same,GI50,HCT-116,38 µM
same,GI50,OVCAR-5,91.2 µM
same,GI50,NCI-H226,57.5 µM
same,GI50,SR,24 µM
same,GI50,IGROV-1,95.5 µM
same,GI50,PC-3,38 µM
same,GI50,HOP-92,38 µM
